# From ChEMBL document CHEMBL4689842, “EUbOPEN Chemogenomics Library wave 1” (2021)
# “And” between values parts separate entries of the source, which are not always exact repeats. Identical values can stand only once.
# System: HEK-293T
# Assay: Multiplex assay against HEK293T;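 on Population Tubulin-Different-Phenotype (%): share of the cells with healthy nuclei that show this phenotype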
# Type: toxicity, cell-based
# Conditions: human
# Summary of the method: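 Cells stained live at seeding with Hoechst33342, BioTracker Green Microtubule Cytoskeleton Dye, MitoTracker Red and Annexin V Alexa Fluor 680 were imaged on a CQ1 microscope at 37°C and 5% CO2 after compound addition. Their classification by CellPathfinder machine-learning gating ran from Hoechst high-intensity objects versus normal cells, to healthy, pyknosed or fragmented nuclei among normal cells, to mitotic or apoptotic among pyknosed cells. Tubulin, mitochondrial-mass and membrane-permeability phenotypes are per cents of healthy-nucleus cells.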
# [1] = 12 h, 1 µM, compound concentration 1 uM, replicate 1
# [2] = 12 h, 1 µM, compound concentration 1 uM, replicate 2
# [3] = 12 h, 10 µM, compound concentration 10 uM, replicate 1
# [4] = 12 h, 10 µM, compound concentration 10 uM, replicate 2
# [5] = 24 h, 1 µM, compound concentration 1 uM, replicate 1
# [6] = 24 h, 1 µM, compound concentration 1 uM, replicate 2
# [7] = 24 h, 10 µM, compound concentration 10 uM, replicate 1
# [8] = 24 h, 10 µM, compound concentration 10 uM, replicate 2
# [9] = 48 h, 10 µM, compound concentration 10 uM, replicate 1
# [10] = 48 h, 10 µM, compound concentration 10 uM, replicate 2
smiles,measurement,setting,value
Cl.O=C(c1ccc(Nc2nccc(-c3cc4ccccc4s3)n2)cc1)N1CCC(N2CCCC2)CC1,Population Apoptotic (%),[1],28%
same,Population Fragmented Nuclei (%),[1],10%
same,Population Healthy Nuclei (%),[1],59%
same,Population Hoechst High Intensity Objects (%),[1],8%
same,Population Membrane Permeable-Phenotype (%),[1],17%
same,Population Mitochondria Different-Phenotype (%),[1],14%
same,Population Mitotic Cells (%),[1],71%
same,Population Normal (%),[1],91%
same,Population Pyknosed Nuclei (%),[1],29%
same,Population Tubulin-Different-Phenotype (%),[1],73%
same,Total Cell Count,[1],657
same,Population Apoptotic (%),[2],12%
same,Population Fragmented Nuclei (%),[2],4%
same,Population Healthy Nuclei (%),[2],89%
same,Population Hoechst High Intensity Objects (%),[2],3%
same,Population Membrane Permeable-Phenotype (%),[2],11%
same,Population Mitochondria Different-Phenotype (%),[2],20%
same,Population Mitotic Cells (%),[2],87%
same,Population Normal (%),[2],96%
same,Population Pyknosed Nuclei (%),[2],6%
same,Population Tubulin-Different-Phenotype (%),[2],67%
same,Total Cell Count,[2],1518
same,Population Apoptotic (%),[3],32% and 71%
same,Population Fragmented Nuclei (%),[3],13% and 26%
same,Population Healthy Nuclei (%),[3],21% and 0%
same,Population Hoechst High Intensity Objects (%),[3],17% and 23%
same,Population Membrane Permeable-Phenotype (%),[3],4% and 0%
same,Population Mitochondria Different-Phenotype (%),[3],66% and 100%
same,Population Mitotic Cells (%),[3],67% and 28%
same,Population Normal (%),[3],82% and 76%
same,Population Pyknosed Nuclei (%),[3],65% and 72%
same,Population Tubulin-Different-Phenotype (%),[3],75% and 100%
same,Population Fragmented Nuclei (%),[4],3% and 9%
same,Population Hoechst High Intensity Objects (%),[4],9% and 10%
same,Population Membrane Permeable-Phenotype (%),[4],6%
same,Population Mitochondria Different-Phenotype (%),[4],68% and 75%
same,Population Normal (%),[4],90% and 89%
same,Population Pyknosed Nuclei (%),[4],58% and 87%
same,Population Tubulin-Different-Phenotype (%),[4],97%
same,Population Apoptotic (%),[5],17%
same,Population Fragmented Nuclei (%),[5],8%
same,Population Healthy Nuclei (%),[5],79%
same,Population Hoechst High Intensity Objects (%),[5],7%
same,Population Membrane Permeable-Phenotype (%),[5],24%
same,Population Mitochondria Different-Phenotype (%),[5],9%
same,Population Mitotic Cells (%),[5],82%
same,Population Normal (%),[5],92%
same,Population Pyknosed Nuclei (%),[5],11%
same,Population Tubulin-Different-Phenotype (%),[5],64%
same,Total Cell Count,[5],845
same,Population Apoptotic (%),[6],3%
same,Population Fragmented Nuclei (%),[6],14%
same,Population Healthy Nuclei (%),[6],82%
same,Population Hoechst High Intensity Objects (%),[6],3%
same,Population Membrane Permeable-Phenotype (%),[6],14%
same,Population Mitochondria Different-Phenotype (%),[6],4%
same,Population Mitotic Cells (%),[6],96%
same,Population Normal (%),[6],96%
same,Population Pyknosed Nuclei (%),[6],2%
same,Population Tubulin-Different-Phenotype (%),[6],42%
same,Total Cell Count,[6],2625
same,Population Apoptotic (%),[7],80% and 55%
same,Population Fragmented Nuclei (%),[7],24% and 18%
same,Population Healthy Nuclei (%),[7],0% and 14%
same,Population Hoechst High Intensity Objects (%),[7],28% and 19%
same,Population Membrane Permeable-Phenotype (%),[7],0% and 8%
same,Population Mitotic Cells (%),[7],19% and 44%
same,Population Normal (%),[7],71% and 80%
same,Population Pyknosed Nuclei (%),[7],75% and 67%
same,Population Apoptotic (%),[8],58% and 99%
same,Population Fragmented Nuclei (%),[8],7% and 14%
same,Population Hoechst High Intensity Objects (%),[8],17% and 16%
same,Population Membrane Permeable-Phenotype (%),[8],9%
same,Population Mitochondria Different-Phenotype (%),[8],84% and 66%
same,Population Normal (%),[8],82% and 83%
same,Population Pyknosed Nuclei (%),[8],79% and 81%
same,Population Tubulin-Different-Phenotype (%),[8],64% and 66%
same,Population Apoptotic (%),[9],82%
same,Population Fragmented Nuclei (%),[9],35%
same,Population Healthy Nuclei (%),[9],0%
same,Population Hoechst High Intensity Objects (%),[9],30%
same,Population Membrane Permeable-Phenotype (%),[9],0%
same,Population Mitochondria Different-Phenotype (%),[9],100%
same,Population Mitotic Cells (%),[9],17%
same,Population Normal (%),[9],69%
same,Population Pyknosed Nuclei (%),[9],63%
same,Population Tubulin-Different-Phenotype (%),[9],100%
same,Total Cell Count,[9],159
same,Population Apoptotic (%),[10],100%
same,Population Fragmented Nuclei (%),[10],19%
same,Population Healthy Nuclei (%),[10],4%
same,Population Hoechst High Intensity Objects (%),[10],17%
same,Population Membrane Permeable-Phenotype (%),[10],16%
same,Population Mitochondria Different-Phenotype (%),[10],83%
same,Population Mitotic Cells (%),[10],0%
same,Population Normal (%),[10],82%
same,Population Pyknosed Nuclei (%),[10],75%
same,Population Tubulin-Different-Phenotype (%),[10],66%
same,Total Cell Count,[10],146
CCn1cc(-c2ccnc3[nH]c(-c4cccc(CN(C)C)c4)cc23)c(-c2ccc(NC(=O)N(C)C)cc2)n1 [GSK-1070916],Population Apoptotic (%),[1],17%
same,Population Fragmented Nuclei (%),[1],16%
same,Population Healthy Nuclei (%),[1],64%
same,Population Hoechst High Intensity Objects (%),[1],11%
same,Population Membrane Permeable-Phenotype (%),[1],16%
same,Population Mitochondria Different-Phenotype (%),[1],9%
same,Population Mitotic Cells (%),[1],82%
same,Population Normal (%),[1],88%
same,Population Pyknosed Nuclei (%),[1],18%
same,Population Tubulin-Different-Phenotype (%),[1],18%
same,Total Cell Count,[1],676
same,Population Apoptotic (%),[2],8%
same,Population Fragmented Nuclei (%),[2],6%
same,Population Healthy Nuclei (%),[2],84%
same,Population Hoechst High Intensity Objects (%),[2],2%
same,Population Membrane Permeable-Phenotype (%),[2],9%
same,Population Mitochondria Different-Phenotype (%),[2],13%
same,Population Mitotic Cells (%),[2],91%
same,Population Normal (%),[2],97%
same,Population Pyknosed Nuclei (%),[2],8%
same,Population Tubulin-Different-Phenotype (%),[2],36%
same,Total Cell Count,[2],1405
same,Population Apoptotic (%),[3],28%
same,Population Fragmented Nuclei (%),[3],14%
same,Population Healthy Nuclei (%),[3],49%
same,Population Hoechst High Intensity Objects (%),[3],24%
same,Population Membrane Permeable-Phenotype (%),[3],16%
same,Population Mitochondria Different-Phenotype (%),[3],32%
same,Population Mitotic Cells (%),[3],71%
same,Population Normal (%),[3],75%
same,Population Pyknosed Nuclei (%),[3],35%
same,Population Tubulin-Different-Phenotype (%),[3],91%
same,Total Cell Count,[3],688
same,Population Apoptotic (%),[4],8%
same,Population Fragmented Nuclei (%),[4],1%
same,Population Healthy Nuclei (%),[4],81%
same,Population Hoechst High Intensity Objects (%),[4],10%
same,Population Membrane Permeable-Phenotype (%),[4],14%
same,Population Mitochondria Different-Phenotype (%),[4],37%
same,Population Mitotic Cells (%),[4],91%
same,Population Normal (%),[4],89%
same,Population Pyknosed Nuclei (%),[4],17%
same,Population Tubulin-Different-Phenotype (%),[4],99%
same,Total Cell Count,[4],1174
same,Population Apoptotic (%),[5],15%
same,Population Fragmented Nuclei (%),[5],13%
same,Population Healthy Nuclei (%),[5],73%
same,Population Hoechst High Intensity Objects (%),[5],8%
same,Population Membrane Permeable-Phenotype (%),[5],18%
same,Population Mitochondria Different-Phenotype (%),[5],6%
same,Population Mitotic Cells (%),[5],84%
same,Population Normal (%),[5],91%
same,Population Pyknosed Nuclei (%),[5],12%
same,Population Tubulin-Different-Phenotype (%),[5],37%
same,Total Cell Count,[5],672
same,Population Apoptotic (%),[6],3%
same,Population Fragmented Nuclei (%),[6],9%
same,Population Healthy Nuclei (%),[6],85%
same,Population Hoechst High Intensity Objects (%),[6],5%
same,Population Membrane Permeable-Phenotype (%),[6],12%
same,Population Mitochondria Different-Phenotype (%),[6],3%
same,Population Mitotic Cells (%),[6],96%
same,Population Normal (%),[6],94%
same,Population Pyknosed Nuclei (%),[6],5%
same,Population Tubulin-Different-Phenotype (%),[6],43%
same,Total Cell Count,[6],1602
same,Population Apoptotic (%),[7],31%
same,Population Fragmented Nuclei (%),[7],17%
same,Population Healthy Nuclei (%),[7],57%
same,Population Hoechst High Intensity Objects (%),[7],33%
same,Population Membrane Permeable-Phenotype (%),[7],9%
same,Population Mitochondria Different-Phenotype (%),[7],42%
same,Population Mitotic Cells (%),[7],68%
same,Population Normal (%),[7],66%
same,Population Pyknosed Nuclei (%),[7],24%
same,Population Tubulin-Different-Phenotype (%),[7],89%
same,Total Cell Count,[7],562
same,Population Apoptotic (%),[8],10%
same,Population Fragmented Nuclei (%),[8],3%
same,Population Healthy Nuclei (%),[8],84%
same,Population Hoechst High Intensity Objects (%),[8],17%
same,Population Membrane Permeable-Phenotype (%),[8],18%
same,Population Mitochondria Different-Phenotype (%),[8],39%
same,Population Mitotic Cells (%),[8],89%
same,Population Normal (%),[8],82%
same,Population Pyknosed Nuclei (%),[8],11%
same,Population Tubulin-Different-Phenotype (%),[8],98%
same,Total Cell Count,[8],1112
